SIRT5 block = sirtuin-5 (human) deacylase inhibition; Q9NXA8; 330,000 compounds, 1.1% hits; Purified SirT5, succinyl-peptide AMC, trypsin-coupled fluorescence; inhibition, % at 15 µM; in the data active means inhibition above about 15%
Target sequence (Q9NXA8 whole entry, looked up): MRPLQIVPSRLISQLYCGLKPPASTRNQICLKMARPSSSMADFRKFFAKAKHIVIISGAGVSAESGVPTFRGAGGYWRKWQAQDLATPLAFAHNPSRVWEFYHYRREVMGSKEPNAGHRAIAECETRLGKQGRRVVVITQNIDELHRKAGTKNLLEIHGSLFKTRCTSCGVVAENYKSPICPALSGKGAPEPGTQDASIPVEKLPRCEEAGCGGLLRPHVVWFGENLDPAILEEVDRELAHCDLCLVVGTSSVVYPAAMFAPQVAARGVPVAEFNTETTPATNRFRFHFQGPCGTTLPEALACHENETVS
E-selectin induc = induces E-selectin expression in human endothelial cells; HUVEC E-selectin immunofluorescence imaging; normalized: neutral wells 0, TNF-alpha wells 100; activation, % at 7.58 µM; 260,000 compounds, 0.37% hits; P16581;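 active means mean E-selectin-positive cell signal at least 10% of the positive control, reached in at least 60% of replicates, without over 20% cell loss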
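Test system: HUVEC | Signal: Immunofluorescence imaging | Read-out: Percent E-selectin-positive cells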
DENV2 CPE rescue = DENV2-induced cell death inhibition | DENV2-infected cells, cytopathic effect rescue, plate reader | 350,000 compounds, 1.7% hits | CPE inhibition, % at 9.99 µM | AID 651640; in the data active means CPE inhibition above about 20%, passing the limit was not always enough; tested in BHK-21 cells;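 further: 0% = median of neutral control wells and 100% = median of positive control wells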
Numbers without * were called inactive; u = inconclusive; x = no result shown; ! = not active in a repeat. In the library only some 2.9% were active in any assay of this set; here they are far more common.

SMILES | SIRT5 block | E-selectin induc | DENV2 CPE rescue
COc1cc(SC#N)ccc1N=Cc1c(C)[nH]n(-c2ccc(C)c(C)c2)c1=O | 1.7 | x | -12.0
CN1CCN(CC(O)COc2ccc(C(=O)O)cc2)CC1 (configuration not stated) | -0.3 | -0.2 | 7.9
O=C(CN1C(=O)NC2(CCCCC2)C1=O)N(Cc1ccco1)Cc1cccs1 | 0.4 | x | -8.3
CN(C)C(=O)c1cccc(-c2ccccc2[C@H]2[C@@H](CO)N(C(=O)C3CC3)[C@H]2C#N)c1 | 9.9 | 0.0 | 1.3
CO[C@@H]1CN(C)C(=O)c2cc(NC(=O)CC(F)(F)F)ccc2OC[C@@H](C)N(C(=O)C2CC2)C[C@H]1C | x | -0.1 | 12.3
CS/C(=C(/C#N)S(=O)(=O)c1ccc(Cl)cc1)N1CCOCC1 | x | 1.5 | 2.7
COCC(=O)NC[C@@H]1[C@@H](c2ccccc2)[C@H](CO)N1C(C)=O | 0.3 | 0.1 | 13.0
Cc1cc(C)c2cc(C(=O)Nc3ccc(C)c(F)c3)[nH]c2c1 | -3.1 | 0.8 | -4.9
O=C(Cc1ccc(Br)cc1)Nc1cccc(S(=O)(=O)N2CCCCC2)c1 | 8.0 | -4.9 | 4.7
CCN(Cc1ccccc1)C(=O)CSc1nc(C)cc(=O)[nH]1 | 22.4* | x | x
CCOc1ccc(C(=O)Cc2ccccc2)cc1 | -3.3 | -0.1 | u
O=C(C1CC1)N1CC[C@H]2[C@H](CO)Nc3ccc(-c4cccc(F)c4)cc3[C@H]21 | -3.4 | 0.4 | 31.7*
COC(=O)CNC(=O)Cc1c(C)n(C(=O)c2ccc(Cl)cc2)c2ccc(OC)cc12 | -4.7 | -0.1 | 11.8
CO[C@H]1CN(C)C(=O)c2ccc(NC(=O)c3ccccc3)cc2OC[C@H](C)N(C(=O)C2CC2)C[C@@H]1C | 0.4 | u | 15.9
CCC(=O)N1C[C@@H](C)[C@H](OC)CN(C)C(=O)c2cc(NC(=O)COC)ccc2OC[C@@H]1C | x | -0.1 | -2.6
C/C(=N\NC(=O)c1ccc(Cn2cc([N+](=O)[O-])cn2)o1)c1cccc(NC(=O)C(C)C)c1 | -2.8 | x | 27.6*
C[C@@H]1CN([C@H](C)CO)S(=O)(=O)c2ccc(C3=CCCCC3)cc2O[C@@H]1CN(C)C(=O)Cc1cccnc1 | 15.0* | 0.1 | -5.1
COCCNC(=O)C(c1ccc(Cl)cc1)N(Cc1ccco1)C(=O)CCC(=O)Nc1ccccn1 (configuration not stated) | -4.5 | 0.1 | 13.9
COc1ccc(Cl)cc1C(=O)NNC(=O)CCNC(=O)c1ccccc1 | x | 0.1 | -4.2
CCC/C(C#Cc1ccc(N(C)C)cc1)=C1/c2ccccc2C(=O)N1c1ccccc1 | x | 0.0 | 12.5
O=C(Nc1cc(F)ccc1F)N1CCCCN2[C@H](CO)[C@H](c3ccc(-c4ccccc4)cc3)[C@@H]2C1 | 2.1 | -0.2 | 8.3
CC(=O)N1CCN(c2ccccc2NC(=O)c2ccc(Br)o2)CC1 | 27.1* | -0.5 | -1.6
Cc1ccccc1OCc1nnc(SCc2cc(=O)[nH]c3ccccc23)n1-c1ccccc1 | -3.7 | x | u
CO[C@H]1CC[C@H]2CCN(C)C(=O)[C@@H](C)[C@H](OC)CN(C)C(=O)c3cc(C#N)ccc3OC[C@@H]1O2 | 15.8* | 0.1 | -2.3
CO[C@H]1CN(C)C(=O)c2cc(NC(=O)Nc3ccccc3Cl)ccc2OC[C@@H](C)NC[C@H]1C | 3.2 | -0.1 | 20.4*
CO[C@H]1CN(C)C(=O)c2cc(NC(=O)CC(F)(F)F)ccc2OC[C@H](C)N(C(=O)C2CCCCC2)C[C@H]1C | 2.2 | 0.0 | 50.1*
COC(=O)[C@@H](Cc1c[nH]c2ccccc12)NCc1ccc(B(O)O)cc1 | 0.4 | 0.1 | 2.5
O=C(N=C1SC2CS(=O)(=O)CC2N1c1ccccc1F)C1CCCCC1 (configuration not stated) | -3.9 | x | 12.8
CCc1cccc(NC(=O)CCc2nc3sc4c(c3c(=O)[nH]2)CCCC4)c1 | 2.3 | 84.2* | x
O=C(NC(C(=O)N1CCCC1C(=O)NC1CCCC1)c1ccccc1)c1cccs1 (configuration not stated) | -3.2 | 0.1 | 46.8*

Assay outcomes deposited in PubChem by Broad Institute.
